Columns and labels:
Assay type in all cases: functional, cell-based
[1] = Cytotoxicity against human ES2 cells assessed as cell viability after 48 hrs by MTT assay; conditions: ES-2, 48 h
In short: (§1)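 HT-29 colon and ES-2 ovarian cells were grown in McCoy's 5A with 10% FCS and 1% Pen-Strep, and MT-3 breast cells in RPMI. Cells were seeded at 1 × 10⁴ per well 24 h before dosing. Free drug was given in DMSO/water (final DMSO max 0.5%). Liposomes were diluted in PBS, with lipid content set by phosphorus analysis. Exposure lasted 24 h, then cells were washed and kept 48 h in complete medium.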

HT-29 [2] = experiment: Cytotoxicity against human HT-29 cells assessed as cell viability after 48 hrs by MTT assay; conditions: HT-29, 48 h; in short: as §1
HT-29 [3] = experiment: Cytotoxicity against human HT-29 cells assessed as cell viability after 48 hrs by MTT assay in presence of Agkistrodon piscivorus secreted PLA2; conditions: HT-29, 48 h
In short: (§2)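 These lines follow the same protocol: HT-29 and ES-2 cells in McCoy's 5A with 10% FCS and 1% Pen-Strep, MT-3 cells in RPMI, seeded at 1 × 10⁴ per well 24 h ahead. Liposomal prodrugs in PBS were given with Agkistrodon piscivorus piscivorus venom sPLA₂ at 5 nM final. Exposure lasted 24 h, then cells were washed and given 48 h recovery in complete medium.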

[4] = Cytotoxicity against human ES2 cells assessed as cell viability after 48 hrs by MTT assay in presence of Agkistrodon piscivorus secreted PLA2; conditions: ES-2, 48 h; in short: as §2
[5] = Cytotoxicity against human MT3 cells assessed as cell viability after 48 hrs by MTT assay in presence of Agkistrodon piscivorus secreted PLA2; conditions: MT-3, 48 h; in short: as §2
[6] = Cytotoxicity against human MT3 cells assessed as cell viability after 48 hrs by MTT assay; conditions: MT-3, 48 h; in short: as §1

SMILES | IC50 [1] | IC50 (HT-29 [2]) | IC50 (HT-29 [3]) | IC50 [4] | IC50 [5] | IC50 [6]
CCCCCCCCCCCCCCCCCCOC[C@H](COP(=O)(O)OC[C@@H](O)CO)OC(=O)CCCc1ccc(N(CCCl)CCCl)cc1 | 97 µM | > 200 µM | 10 µM | 8 µM | 36 µM | > 200 µM
CCCCCCCCCCCCCCCCCCOC[C@H](COP(=O)([O-])OCC[N+](C)(C)C)OC(=O)CCCc1ccc(N(CCCl)CCCl)cc1 |  | > 200 µM | 32 µM |  | 36 µM | > 200 µM
CCCCCCCCCCCCCCCCCCOC[C@@H](O)COP(=O)([O-])OCC[N+](C)(C)C | 30 µM | 18 µM |  |  |  | 35 µM
O=C(O)CCCc1ccc(N(CCCl)CCCl)cc1 [CHLORAMBUCIL] | 34 µM | 70 µM |  |  |  | 95 µM

From ChEMBL document CHEMBL1138516, “Synthesis and biophysical characterization of chlorambucil anticancer ether lipid prodrugs” (J Med Chem, 2009)
